Measurements from ChEMBL document CHEMBL3244133, “Synthesis and biological activities of some uronic acids, uronates, uronamides, and urononitriles of pyrimidine nucleosides” (J Med Chem, 1978).
Active and inactive are the calls of the source. The rule behind the calls is not given here.

How the values were obtained:
Lacticaseibacillus casei = assay: Inhibition of Lactobacillus casei deoxythymidylate synthetase at 250 uM
L1210 = assay: Inhibition of deoxythymidylate synthetase in mouse L1210 cells at 250 uM; format: cell-based
[1] = Competitive inhibition of HSV-1 pyrimidine deoxythymidine kinase using 2-[14C]deoxythymidine as substrate; design: species or system Human alphaherpesvirus 1
Method in brief: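 HSV-1 encoded pyrimidine deoxyribonucleoside kinase, purified from LMTK⁻ cells. Assay at 37 °C in 50 mM Tris pH 7.8 with 3 mM ATP·Mg²⁺, 0.3 mg/mL BSA, 0.3 mM 2-mercaptoethanol and 2% glycerol. Substrate was varied [2-¹⁴C]deoxythymidine plus analogue. Reaction was started with enzyme; aliquots were taken over time and phosphorylated product measured. Ki came from double-reciprocal plots.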

[2] = Antiviral activity against HSV1 CL101 infected in African green monkey Vero cells assessed as inhibition of plaque formation at 400 uM after 40 hrs relative to control; format: functional, Herpes simplex virus (type 1 / strain CL101); details: Human alphaherpesvirus 1, Vero
CCRF S-180 [3] = assay: Cytotoxicity against mouse S180 cells at 400 uM after 18 to 42 hrs relative to control; format: functional
Enterococcus faecium [4] = assay: Antimicrobial activity against Streptococcus faecium assessed as growth inhibition at 400 uM after 15 to 17 hrs by turbidity assay in presence of 7 uM deoxythymidine; format: functional
Method in brief: (§1)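 S. faecium (ATCC 8043), washed and resuspended in saline to 100 Klett units, then diluted 10-fold as inoculum. Test compound was added to basal medium with deoxythymidine (7 μM final) or folic acid (4.53 nM final). Incubation was 15-17 h at 37 °C. Growth was taken as the turbidity change before versus after incubation, read on a Klett colorimeter with a red filter (640-700 nm).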

Enterococcus faecium [5] = assay: Antimicrobial activity against Streptococcus faecium assessed as growth inhibition at 400 uM after 15 to 17 hrs by turbidity assay in presence of 4.53 nM folic acid; format: functional; method in brief: as §1
[6] = Antiviral activity against HSV1 CL101 infected in African green monkey Vero cells assessed as inhibition of plaque formation at 0.1 uM after 40 hrs relative to control; format: functional, Herpes simplex virus (type 1 / strain CL101); details: Human alphaherpesvirus 1, Vero
CCRF S-180 [7] = assay: Cytotoxicity against mouse S180 cells at 0.001 uM after 18 to 42 hrs relative to control; format: functional
[8] = Retention time of the compound by liquid chromatography; format: physicochemical
Method in brief: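 Reverse-phase HPLC with a methanol-water gradient, separating uronic acids from the parent pyrimidine bases and nucleosides.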

[9] = Antiviral activity against HSV1 CL101 infected in African green monkey Vero cells assessed as inhibition of plaque formation at 40 uM after 40 hrs relative to control; format: functional, Herpes simplex virus (type 1 / strain CL101); details: Human alphaherpesvirus 1, Vero
Enterococcus faecium [10] = assay: Antimicrobial activity against Streptococcus faecium after 15 to 17 hrs by turbidity assay; format: functional; details: read-out: ED50 (the source's name); method in brief: as §1
[11] = Dissociation constant, pKa of the compound; format: physicochemical
Enterococcus faecium [12] = assay: Antimicrobial activity against Streptococcus faecium assessed as concentration required for maximum growth inhibition after 15 to 17 hrs by turbidity assay; format: functional; method in brief: as §1
[13] = Antiviral activity against HSV1 CL101 infected in African green monkey Vero cells assessed as inhibition of plaque formation at 200 uM after 40 hrs relative to control; format: functional, Herpes simplex virus (type 1 / strain CL101); details: Human alphaherpesvirus 1, Vero
CCRF S-180 [14] = assay: Cytotoxicity against mouse S180 cells at 5 uM after 18 to 42 hrs relative to control; format: functional
[15] = Antiviral activity against HSV1 CL101 infected in African green monkey Vero cells assessed as inhibition of plaque formation at 10 uM after 40 hrs relative to control; format: functional, Herpes simplex virus (type 1 / strain CL101); details: Human alphaherpesvirus 1, Vero
[16] = Antiviral activity against HSV1 CL101 infected in African green monkey Vero cells assessed as inhibition of plaque formation at 50 uM after 40 hrs relative to control; format: functional, Herpes simplex virus (type 1 / strain CL101); details: Human alphaherpesvirus 1, Vero

O=C(O)[C@H]1O[C@@H](n2cc(F)c(=O)[nH]c2=O)C[C@@H]1O [RIBOFURANURONIC ACID]
inhibition (Lacticaseibacillus casei): inactive | inhibition (L1210): inactive

CC(=O)O[C@H]1C[C@H](n2cc(F)c(=O)[nH]c2=O)O[C@@H]1C(N)=O
Ki [1]: 960 µM

N#C[C@H]1O[C@@H](n2cc(F)c(=O)[nH]c2=O)C[C@@H]1O
inhibition (Lacticaseibacillus casei): inactive | Ki [1]: 75 µM | inhibition (L1210): inactive

COC(=O)[C@H]1O[C@@H](n2cc(F)c(O)nc2=O)C[C@@H]1O
inhibition (Lacticaseibacillus casei): inactive | inhibition at 400 µM [2]: 0% | inhibition at 400 µM (CCRF S-180 [3]): 32% | inhibition (INH) (Enterococcus faecium [4]): 0% | inhibition (INH) (Enterococcus faecium [5]): 0% | Ki [1]: 410 µM | inhibition (L1210): inactive

O=c1[nH]c(=O)n([C@H]2C[C@H](O)[C@@H](CO)O2)cc1F [FLOXURIDINE]
inhibition at 0.1 µM [6]: 88% | inhibition at 0.001 µM (CCRF S-180 [7]): 95% | inhibition (INH) (Enterococcus faecium [4]): 96% | inhibition (INH) (Enterococcus faecium [5]): 95% | Ki [1]: 1.5 µM | Retention_time [8]: 7.93 min

O=c1[nH]c(=O)n([C@H]2C[C@H](O)[C@@H](CF)O2)cc1I
Ki [1]: 1.5 µM

Nc1nc(=O)n([C@H]2C[C@H](O)[C@@H](CO)O2)cc1Br
Retention_time [8]: 16.53 min

COC(=O)[C@H]1O[C@@H](n2cc(C)c(=O)[nH]c2=O)C[C@@H]1O
Ki [1]: 4 µM

NC(=O)[C@H]1O[C@@H](n2ccc(O)nc2=O)C[C@@H]1O (stereo in doubt; 19) [listing 1 of 2 here]
inhibition (Lacticaseibacillus casei): inactive | inhibition (L1210): inactive

CC(=O)O[C@H]1C[C@H](n2cc(I)c(=O)[nH]c2=O)O[C@@H]1C(N)=O
Ki [1]: 20 µM

NC(=O)[C@H]1O[C@@H](n2cc(I)c(O)nc2=O)C[C@@H]1O
inhibition at 400 µM [2]: 96% | inhibition at 40 µM [9]: 78% | inhibition at 400 µM (CCRF S-180 [3]): 0% | inhibition (INH) (Enterococcus faecium [4]): 0% | inhibition (INH) (Enterococcus faecium [5]): 28% | Ki [1]: 1 µM

N#C[C@H]1O[C@@H](n2cc(I)c(O)nc2=O)C[C@@H]1O
inhibition at 400 µM [2]: 74% | inhibition at 400 µM (CCRF S-180 [3]): 0% | inhibition (INH) (Enterococcus faecium [4]): 0% | inhibition (INH) (Enterococcus faecium [5]): 14% | Ki [1]: 1.3 µM

Cc1cn([C@H]2C[C@H](O)[C@@H](C(N)=O)O2)c(=O)[nH]c1=O
Ki [1]: 1.6 µM

O=C(O)[C@H]1O[C@@H](n2ccc(=O)[nH]c2=O)C[C@@H]1O
Ki [1]: 500 µM

Nc1nc(=O)n([C@H]2C[C@H](O)[C@@H](C(=O)O)O2)cc1I
Retention_time [8]: 3.35 min

O=c1ccn([C@H]2C[C@H](O)[C@@H](CO)O2)c(=O)[nH]1 [DEOXYURIDINE]
EC50 (Enterococcus faecium [10]): 37 µM | pKa [11]: 9.3 | Ki [1]: 9.5 µM

Nc1ccn([C@H]2C[C@H](O)[C@@H](CO)O2)c(=O)n1 [DOXECITINE]
EC50 (Enterococcus faecium [10]): 50 µM

COC(=O)[C@H]1O[C@@H](n2cc(Br)c(=O)[nH]c2=O)C[C@@H]1O
Ki [1]: 2.9 µM

NC(=O)[C@H]1O[C@@H](n2ccc(O)nc2=O)C[C@@H]1O (stereo in doubt; 19) [listing 2 of 2 here]
inhibition at 400 µM [2]: 0% | inhibition at 400 µM (CCRF S-180 [3]): 0% | inhibition (INH) (Enterococcus faecium [4]): 71% | inhibition (INH) (Enterococcus faecium [5]): 22% | EC50 (Enterococcus faecium [10]): 200 µM | Activity (Enterococcus faecium [12]): 600 µM

CC(=O)O[C@H]1C[C@H](n2cc(Br)c(=O)[nH]c2=O)O[C@@H]1C#N
Ki [1]: 28 µM

Nc1nc(=O)n([C@H]2C[C@H](O)[C@@H](CO)O2)cc1I [IBACITABINE]
Retention_time [8]: 19.87 min

COC(=O)[C@H]1O[C@@H](n2ccc(=O)[nH]c2=O)C[C@@H]1O
Ki [1]: 500 µM

CC(=O)O[C@H]1C[C@H](n2cc(I)c(=O)[nH]c2=O)O[C@@H]1C#N
Ki [1]: 18 µM

CC(=O)O[C@H]1C[C@H](n2cc(C)c(=O)[nH]c2=O)O[C@@H]1CO
Ki [1]: 58 µM

O=c1[nH]cc(Br)c(=O)[nH]1 [5-BROMOURACIL]
Retention_time [8]: 7.69 min

O=c1[nH]cc(I)c(=O)[nH]1
Retention_time [8]: 8.85 min

O=c1[nH]cc(F)c(=O)[nH]1 [FLUOROURACIL]
Retention_time [8]: 5.29 min

CC(=O)O[C@H]1C[C@H](n2cc(Br)c(=O)[nH]c2=O)O[C@@H]1C(N)=O
Ki [1]: 192 µM

Nc1ccn([C@@H]2O[C@H](CO)[C@@H](O)[C@@H]2O)c(=O)n1 [CYTARABINE]
inhibition at 200 µM [13]: 91% | inhibition at 5 µM (CCRF S-180 [14]): 98% | Retention_time [8]: 2.07 min

Nc1ccn([C@@H]2O[C@H](C(=O)O)[C@@H](O)[C@@H]2O)c(=O)n1
inhibition at 400 µM [2]: 0% | inhibition at 400 µM (CCRF S-180 [3]): 76% | inhibition (INH) (Enterococcus faecium [4]): 0% | inhibition (INH) (Enterococcus faecium [5]): 0% | Retention_time [8]: 2.56 min

N#C[C@H]1O[C@@H](n2cc(Br)c(=O)[nH]c2=O)C[C@@H]1O
Ki [1]: 1.8 µM

O=C(O)[C@H]1O[C@@H](n2cc(Br)c(O)nc2=O)C[C@@H]1O
Ki [1]: 2.7 µM | Retention_time [8]: 2.56 min

COC(=O)[C@H]1O[C@@H](n2cc(I)c(=O)[nH]c2=O)C[C@@H]1O
Ki [1]: 1.5 µM

Cc1cn([C@H]2C[C@H](O)[C@@H](CO)O2)c(=O)[nH]c1=O [DOXRIBTIMINE]
EC50 (Enterococcus faecium [10]): 11 µM | pKa [11]: 9.8

NC(=O)[C@H]1O[C@@H](n2cc(Br)c(O)nc2=O)C[C@@H]1O
inhibition at 400 µM [2]: 92% | inhibition at 40 µM [9]: 42% | inhibition at 400 µM (CCRF S-180 [3]): 0% | inhibition (INH) (Enterococcus faecium [4]): 0% | inhibition (INH) (Enterococcus faecium [5]): 0% | Ki [1]: 0.8 µM

NC(=O)[C@H]1O[C@@H](n2cc(F)c(=O)[nH]c2=O)C[C@@H]1O
inhibition (Lacticaseibacillus casei): inactive | Ki [1]: 18 µM | inhibition (L1210): inactive

Nc1nc(=O)n([C@H]2C[C@H](O)[C@@H](C(=O)O)O2)cc1Br
Retention_time [8]: 3.05 min

Cc1cn([C@H]2C[C@H](O)[C@@H](C(=O)O)O2)c(=O)[nH]c1=O [5'-CARBOXY THYMIDINE]
Ki [1]: 5.4 µM

NC(=O)[C@H]1O[C@@H](n2ccc(O)nc2=O)C[C@@H]1O (stereo in doubt)
Ki [1]: 310 µM | Activity (Enterococcus faecium [12]): 600 µM

O=c1[nH]c(=O)n([C@H]2C[C@H](O)[C@@H](CO)O2)cc1Br [BROXURIDINE]
inhibition at 10 µM [15]: 99.6% | inhibition (INH) (Enterococcus faecium [4]): 76% | inhibition (INH) (Enterococcus faecium [5]): 91% | Ki [1]: 0.2 µM | Retention_time [8]: 12.16 min

O=C(O)[C@H]1O[C@@H](n2cc(I)c(O)nc2=O)C[C@@H]1O
Ki [1]: 4.2 µM | Retention_time [8]: 2.97 min

O=c1[nH]c(=O)n([C@H]2C[C@H](O)[C@@H](CO)O2)cc1I [IDOXURIDINE]
inhibition at 50 µM [16]: 99.7% | inhibition (INH) (Enterococcus faecium [4]): 12% | inhibition (INH) (Enterococcus faecium [5]): 71% | Ki [1]: 0.2 µM | Retention_time [8]: 14.41 min
